The text below walks through data of the RNAGym collection of RNA variant scans (doi:10.1126/science.aae0568).

Fewer inactive variants are shown than the library holds.

To fix the notation:
B1: tRNA (parent)
chain: GUUCCGUUGGCGUAAUGGUAACGCGUCUCCCUCCUAAGGAGAAGACUGCGGGUUCGAGUCCCGUACGGAACG

The variants in this series derive from B1. Description: yeast fitness relative to wild type (ratio to wild type); higher = fitter; tRNA-Arg(CCU), competitive growth, 37 C, YPD. The method in brief: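 Variants of the tRNA-Arg(CCU) gene, chemically synthesised with a 3% per-site mutation rate at 69 sites, were placed at the native genomic locus in Saccharomyces cerevisiae. The pooled strains were competed in YPD at 37°C for 24 hours in six parallel replicates. Gene amplicons from the start population and from each end population were read by 100-nucleotide paired-end sequencing. Darwinian fitness relative to wild type came from changes in genotype frequencies; genotypes needed ≥ 100 starting reads, and estimates < 0.5 were set to 0.5.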
Turning to GUUCCGUUGGCGUUAUGGUAACGGGUCUCCCUCCUAAGGAAAAAACUGCGGGAUCGAGUCCCAUAUGGAACG [A14U C24G G41A G44A U53A G63A C66U], the yeast fitness was not above 0.5. As to GUUCCGUUGGCGUUAUGGUAACGCGUCUCCUUCCUAAGGAGAAGACUGCGGGUUUGAGUCCCGUACGAAACG [A14U C31U C55U G68A], the yeast fitness was found to be 0.618. To GUUCCGUUGGCGUUAUGGUAACGGGUCUCCCUCCUAAGGAAAAAACUGCGGGAUCGGGUCCCGUAUGGAACG [A14U C24G G41A G44A U53A A57G C66U] belongs 0.529; to GUUCCGUUGGCGUUAUGGUAACGCGUCUCUCUCCUAAGGAGAAGACUGCGGGUUCGAGUCCGGUGCGCAACG [A14U C30U C62G A65G G68C], not above 0.5; to GUUCCGUUGGCGUUAUGGUAACGCGUCUCUCUCCUAAGGAGAAGACUGCGGGUUCGACUACCGUACGGAACG [A14U C30U G58C C60A], not above 0.5. Then GUUCCGUUGGCGUUAUGGUAACGCGUGUCCCUCCUAAGGAGAAGACUGCGGGUUCGAGUCCCGUACGGAACG [A14U C27G], with 0.611; and GUUCCGUUGGCGUUAUGGUAACGCGUCUUACUCCUAAGGAGAAGCCUGCGGGUUCGAGUCCCGUACGGAACG [A14U C29U C30A A45C], with not above 0.5. To GUUCCGUUGGCGUUAUGGUAAUGCGUCUCUCUCCUAAGGAGAAGAUUGCGGCUUCGAGUCCCGUACGGAACG [A14U C22U C30U C46U G52C] belongs not above 0.5. Regarding GUUCCGUUGGCGUUAUGGUAACGCGUCUCACUCCUAAGGAGAAGACUGCGGGUUCGAGUCCCGUAUGGAACG [A14U C30A C66U], the yeast fitness is 0.547.

Turning to GUUCCGUUGGCGUUAUGGUAACGGGUCUCCCUCCUGAGGAGAAGACUGCGGGUUCGAGUCCCGUAUGGAACG [A14U C24G A36G C66U], the yeast fitness is not above 0.5. To GUUCCGUUGGCGUUAUGGUAACGCGUUUCCCUCCUAAGGAGAAGACUGCGGGUUCGAGUCCCGUAGGGAACG [A14U C27U C66G] belongs not above 0.5; to GUUCCGUUGGCGUUAUGGUAACGCGUCUCCGUCCUAAAGAGAAGACUGCGGGUUCGAGUCCCGUACGGAACG [A14U C31G G38A], 0.657. To GUUCCGUUGGCGUUAUGGUAACGUGUCUCCCUCCUAAGGAGAAGACUGCGGGUUCGAGUCCCGCACGGAACG [A14U C24U U64C] belongs not above 0.5; to GUUCCGUUGGCGUUAUGGUAACGCGUGUCCCUCCUAUGGAGAAGACUGCGGGUUCGAGUCCCGUACGGAACG [A14U C27G A37U], not above 0.5. In the case of GUUCCGUUGGCGUUAUGGUAACGCGUCUGCCUCCUAAGGAGAAGACUGCGGGUUCGGGGCCGGUAUGGAACG [A14U C29G A57G U59G C62G C66U], the yeast fitness is not above 0.5.

Take GUUCCGUUGGCGUUAUGGUAACGCGUCUUCCUCCUAAGGAGAAGACUGCGGGUUCGAGUCCCGUACGGAACG [A14U C29U]: the yeast fitness amounted to 0.64. To GUUCCGUUGGCGUUAUGGUAACGCGUCUGCCUCCUAAGGAGAAGACUGCGGGUUCGAGUCCCGUACGGAACG [A14U C29G] belongs 0.692. To GUUCCGUUGGCGUUAUGGUAACGCGUCUUCCUCCUAUGGAGAAGACUGCGGGUUCGAGUCCCGUAUGGAACG [A14U C29U A37U C66U] belongs not above 0.5; to GUUCCGUUGGCGUUAUGGUAACGCGUGUCCCUCCUAAGGAGAAGACUGCGGAUUCGAGUUCCGUACGGAACG [A14U C27G G52A C60U], not above 0.5. Then GUUCCGUUGGCGUUAUGGUAACGCGUCUUCCUCCUAUGGAGAAGACUGCAGGUUCGAGUCCCGUACGGAACG [A14U C29U A37U G50A], with not above 0.5; and GUUCCGUUGGCGUUAUGGUAACGGGUCUCCCUCCUAAGGAGAAGACUGCGGGUUCGAGUCCCGUACGGAACG [A14U C24G], with 0.657.

For GUUCCGUUGGCGUUAUGGUAACGCGUAUCCCUUCUAAGGAGAAGACCGUGAGUUCGAGUCCCGUACGGAACG [A14U C27A C33U U47C C49U G51A], the yeast fitness is not above 0.5.

In the case of GUUCCGUUGGCGUUAUGGUAACGCGUCUUCCUCCUAUGGAGAAGAUUGCGGGUUCGAGGCCCGUACGGAACG [A14U C29U A37U C46U U59G], the yeast fitness is not above 0.5. To GUUCCGUUGGCGUUAUGGUAACGCGUCUCUCUCUUAAGGAGAAGUCUGCGGGUUCGAGUCCCGUACGGAACG [A14U C30U C34U A45U] belongs not above 0.5; to GUUCCGUUGGCGUUAUGGUAACGCGUGUCCCUCCUGAGGAGAAGACUGCGGCUUCGAGUCACGUACGGAACG [A14U C27G A36G G52C C61A], not above 0.5; to GUUCCGUUGGCGUUAUGGUAACGCGUCUCGCUCCUAAGGAGAAGACUGCGGGUUCGAGUCCCGUACGGAACG [A14U C30G], 0.516.

GUUCCGUUGGCGUUAUGGUAACGCGUCUUCCUCCUAAGGAGAAGACUGCGGGUUUGAGUCCCGUACGGGACG [A14U C29U C55U A69G]: the yeast fitness was not above 0.5. To GUUCCGUUGGCGUUAUGGUAACGCGUCUCACUCCUAAGGAGAAGACUGCGGGUUCGAGUCCCGUCCGGAACG [A14U C30A A65C] belongs not above 0.5. Then GUUCCGUUGGCGUUAUGGUAACGGGGCUCCCUCCUAAGGAGAAGACUGCGGGUUCGAGUCCCGUACGGAACG [A14U C24G U26G], with not above 0.5.

Turning to GUUCCGUUGGCGUUAUGGUAACGCGUCUCACUCCUAAAGAGAAGACUGCGGGUUAGAGUCCCGUCCGGAACG [A14U C30A G38A C55A A65C], the yeast fitness is not above 0.5.

GUUCCGUUGGCGUUAUGGUAACGCGUCUCACUCCUAAGGAGAAGAUUGCGGGUUCGAGUCCAGUACGGAACG [A14U C30A C46U C62A]: the yeast fitness is not above 0.5. Then GUUCCGUUGGCGUUAUGGUAACGCGUCUUCCGCCUAAGGAGAAGACUGCGGGUUCGUGUCCCGUACGGAACG [A14U C29U U32G A57U], with not above 0.5; and GUUCCGUUGGCGUUAUGGUAACGCGUCUGCCUCCUAAGGAGAAGACUGCGGGCGCGAGUCCCGUACGGAACG [A14U C29G U53C U54G], with 0.571; and GUUCCGUUGGCGUUAUGGUAACGCGUCUCUCUCCUAAGGAGAAGACUGCGGGUUCGAGUACCGUAUGGAACG [A14U C30U C60A C66U], with 0.618. Then GUUCCGUUGGCGUUAUGGUAACGCGUUUCCCUCCUAAGGAGAAGACUGCGGGUUGGAGUCCCGUACGAAACG [A14U C27U C55G G68A], with not above 0.5; and GUUCCGUUGGCGUUAUGGUAAUGCGUCUCCCUCCUAAGGAGAAGUCUGCGGGUUCGAGUCCCGUACGGAACG [A14U C22U A45U], with not above 0.5. For the variant GUUCCGUUGGCGUUAUGGUAACGCGUUUCCCUCCUAAGGAGAAGACUGCGGGUUCGAGUCCCGUACGGGACG [A14U C27U A69G], the yeast fitness is not above 0.5. To GUUCCGUUGGCGUUAUGGUAACGCGUCUCCGUCCUAAAGAGAAGACUGCGGGUUCGAGUCCCGUAUGGAACG [A14U C31G G38A C66U] belongs not above 0.5.
